From ChEMBL document CHEMBL1921735, “Antibacterial optimization of 4-aminothiazolyl analogues of the natural product GE2270 A: identification of the cycloalkylcarboxylic acids” (J Med Chem, 2011)
≈ marks a conversion by molar mass, not a printed value. Calls of active or inactive are those of the source. Unless noted, the calls are words filed in the database; no cut-off is given here.

Key:
[1] = Clearance in Sprague-Dawley rat at 25 mg/kg, iv bolus; format: ADME, organism-based; design: dose 25 mg/kg, route intravenous; details: in vivo
Outline: (§1)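 Male Sprague−Dawley rats (220−270 g, ~6−10 weeks) with dual jugular vein cannulae, fasted overnight and for 8 h post-dose, given iv bolus (N = 2 or 3). Blood was collected into K2EDTA tubes and plasma was obtained. Plasma was protein-precipitated with acetonitrile containing glyburide internal standard, then analysed by LC−MS/MS (C18, 0.1% formic acid water/acetonitrile gradient).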

[2] = tested on: Staphylococcus aureus; test: Antibacterial activity against Staphylococcus aureus ATCC 01001 infected in thigh of CD1 mouse assessed as prevention of colony formation at 80 to 320 mg/kg, ip administered 2 hrs post infection measured after 12 hrs; format: functional, organism-based
Outline: (§2)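 Female CD1 mice (21−25 g), made neutropenic with cyclophosphamide ip at 150 mg/kg (day −4) and 100 mg/kg (day −1). Left thigh infected im with 0.05 mL S. aureus ATCC 01001 (7.5 × 10^5 cfu/thigh), grown 16 h at 36 °C in cation-supplemented Mueller Hinton. Treatment given 2 h post-infection, four mice per group. At 12 or 24 h thighs were excised, homogenized in 0.9% NaCl, serially diluted and plated on blood agar for cfu.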

[3] = tested on: Staphylococcus aureus; test: Antibacterial activity against Staphylococcus aureus ATCC 01001 infected in thigh of CD1 mouse assessed as prevention of colony formation at 80 to 320 mg/kg, ip administered 2 hrs post infection measured after 24 hrs; format: functional, organism-based; outline: as §2
[4] = tested on: Enterococcus faecalis; test: Antibacterial activity against Enterococcus faecalis ATCC 29212 by CLSI M07-A8 method; format: functional
Outline: (§3)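 Broth microdilution MIC run per CLSI M07-A8 (2009).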

[5] = tested on: Staphylococcus aureus; test: Bacteriostatic activity against Staphylococcus aureus ATCC 01001 infected in thigh of CD1 mouse assessed as prevention of colony formation at 80 mg/kg, ip administered 2 hrs post infection measured after 24 hrs; format: functional, organism-based; design: dose 80 mg/kg; outline: as §2
[6] = Clearance in Sprague-Dawley rat at 75 mg/kg, iv bolus; format: ADME, organism-based; design: dose 75 mg/kg, route intravenous; details: in vivo; outline: as §1
[7] = tested on: Rattus norvegicus; test: Cmax in Sprague-Dawley rat at 75 mg/kg, iv bolus; format: ADME, organism-based; design: dose 75 mg/kg, route intravenous; details: in vivo; outline: as §1
[8] = tested on: Streptococcus pneumoniae; test: Antibacterial activity against Streptococcus pneumoniae by CLSI M07-A8 method; format: functional, organism-based; outline: as §3
[9] = AUC in Sprague-Dawley rat at 75 mg/kg, iv bolus; format: ADME, organism-based; design: dose 75 mg/kg, route intravenous; details: plasma; outline: as §1
[10] = AUC in Sprague-Dawley rat at 1 mg/kg, iv bolus; format: ADME, organism-based; design: dose 1 mg/kg, route intravenous; details: plasma; outline: as §1
[11] = Plasma protein binding in Sprague-Dawley rat; format: ADME, cell-free; details: read-out: PPB
Outline: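 Rat plasma protein binding was determined in triplicate by rapid equilibrium dialysis. Samples were quantified by LC−MS/MS after acetonitrile precipitation with glyburide internal standard.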

[12] = tested on: Staphylococcus aureus; test: Antibacterial activity against Staphylococcus aureus ATCC 49951 infected in CD1 mouse assessed as protection against bacterial infection administered 5 hrs post infection measured on day 5; format: functional
Outline: (§4)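 Mouse lethal systemic infection: ip injection of 1 × 10^8 cfu/mouse (10−100× minimal lethal dose), E. faecalis in 50% sterile rat fecal extract, S. aureus in 0.9% NaCl. Therapy by tail-vein bolus at several doses, six mice per group. Started immediately for E. faecalis; at 1 and 5 h post-inoculation for S. aureus.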

[13] = tested on: Streptococcus pyogenes; test: Antibacterial activity against Streptococcus pyogenes ATCC BAA-595 by CLSI M07-A8 method; format: functional; outline: as §3
[14] = Cmax in Sprague-Dawley rat at 25 mg/kg, iv bolus; format: ADME, organism-based; design: dose 25 mg/kg, route intravenous; details: in vivo; outline: as §1
[15] = tested on: Enterococcus faecium; test: Antibacterial activity against Enterococcus faecium 7130724 by CLSI M07-A8 method; format: functional; outline: as §3
[16] = Volume of distribution at steady state in Sprague-Dawley rat at 75 mg/kg, iv bolus; format: ADME, organism-based; design: dose 75 mg/kg, route intravenous; details: in vivo, read-out: Vdss; outline: as §1
[17] = Volume of distribution at steady state in Sprague-Dawley rat at 25 mg/kg, iv bolus; format: ADME, organism-based; design: dose 25 mg/kg, route intravenous; details: in vivo, read-out: Vdss; outline: as §1
[18] = tested on: Rattus norvegicus; test: Dose normalized AUC in Sprague-Dawley rat at 1 mg/kg, iv bolus; format: ADME, organism-based; design: dose 1 mg/kg, route intravenous; details: in vivo; outline: as §1
[19] = tested on: Enterococcus faecalis; test: Antibacterial activity against Enterococcus faecalis isolate NB04025 infected in CD1 mouse assessed as protection against bacterial infection administered immediately after infection measured on day 5; format: functional; details: isolate NB04025, 120 h; outline: as §4
[20] = tested on: Rattus norvegicus; test: Dose normalized AUC in Sprague-Dawley rat at 75 mg/kg, iv bolus; format: ADME, organism-based; design: dose 75 mg/kg, route intravenous; details: in vivo; outline: as §1
[21] = Cmax in Sprague-Dawley rat at 1 mg/kg, iv bolus; format: ADME, organism-based; design: dose 1 mg/kg, route intravenous; details: in vivo; outline: as §1
[22] = Chemical stability of the compound in 15% v/v NaOH, 5% PEG-300, 0.9% saline, 55% v/v water at pH 7.2 to 7.8; format: physicochemical; details: buffer
[23] = tested on: Staphylococcus aureus; test: Bacteriostatic activity against Staphylococcus aureus ATCC 01001 infected in thigh of CD1 mouse assessed as prevention of colony formation at 40 mg/kg, ip administered 2 hrs post infection measured after 12 hrs; format: functional, organism-based; design: dose 40 mg/kg; outline: as §2
[24] = Clearance in Sprague-Dawley rat at 1 mg/kg, iv bolus; format: ADME, organism-based; design: dose 1 mg/kg, route intravenous; details: in vivo; outline: as §1
[25] = AUC in Sprague-Dawley rat at 25 mg/kg, iv bolus; format: ADME, organism-based; design: dose 25 mg/kg, route intravenous; details: plasma; outline: as §1
[26] = Volume of distribution at steady state in Sprague-Dawley rat at 1 mg/kg, iv bolus; format: ADME, organism-based; design: dose 1 mg/kg, route intravenous; details: in vivo, read-out: Vdss; outline: as §1
[27] = tested on: Rattus norvegicus; test: Dose normalized AUC in Sprague-Dawley rat at 25 mg/kg, iv bolus; format: ADME, organism-based; design: dose 25 mg/kg, route intravenous; details: in vivo; outline: as §1
[28] = Oral bioavailability in Sprague-Dawley rat; format: ADME, organism-based; details: in vivo
[29] = tested on: Staphylococcus aureus; test: Antibacterial activity against methicillin-resistant Staphylococcus aureus isolate A4.018 by CLSI M07-A8 method; format: functional

CNC(=O)C[C@@H]1NC(=O)c2csc(n2)-c2ccc(-c3nc(NC(=O)[C@H]4CC[C@H](C(=O)O)CC4)cs3)nc2-c2csc(n2)-c2csc(n2)[C@H]([C@@H](O)c2ccccc2)NC(=O)CNC(=O)c2nc(sc2COC)[C@H](C(C)C)NC(=O)c2nc1sc2C
clearance [1]: 1 mL/min/kg | Activity [2]: Active | Activity [3]: Active | MIC [4]: 0.06 µg/mL (≈ 0.048 µM) | Activity [5]: Active | clearance [6]: 0.4 mL/min/kg | Cmax [7]: > 1000 µM | Activity [8]: Active | AUC [9]: 2860 µM·h | AUC [10]: 3 µM·h | fraction unbound [11]: < 0.01 | ED50 [12]: 5.2 mg/kg | MIC [13]: 4 µg/mL (≈ 3.2 µM) | Cmax [14]: 320 µM | MIC [15]: 0.06 µg/mL (≈ 0.048 µM) | Vd [16]: < 0.1 L/kg | Vd [17]: < 0.1 L/kg | AUC/dose [18]: 3 µM·h/mg/kg | ED50 [19]: 0.6 mg/kg | AUC/dose [20]: 38.2 µM·h/mg/kg | Cmax [21]: 5 µM | Stability [22]: > 1 weeks | Activity [23]: Active | clearance [24]: 6.7 mL/min/kg | AUC [25]: 343 µM·h | Vd [26]: < 0.1 L/kg | AUC/dose [27]: 13.7 µM·h/mg/kg | bioavailability [28]: < 0.1% | MIC [29]: 0.125 µg/mL (≈ 0.1 µM)
